According to ChEMBL document CHEMBL3233008, “Design, synthesis, and biological evaluation of Erythrina alkaloid analogues as neuronal nicotinic acetylcholine receptor antagonists” (J Med Chem, 2013):
The source made the active and inactive calls. No cut-off for these calls is given here.

Key:
[1] = molecular target: Neuronal acetylcholine receptor; alpha4/beta2 (Rattus norvegicus) (UniProt P09483+P12390); assay: (§1) Displacement of [3H]epibatidine from rat alpha4/beta2 nAChR expressed in HEK293 cells; assay type: cell-based
Summary of the method: (§2)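 Membranes from HEK293 cells stably expressing rat α4β2, α3β4 or α4β4; [3H]epibatidine competition binding. IC50 converted to Ki by Cheng–Prusoff. Means of 3–5 experiments in duplicate.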

[2] = molecular target: Neuronal acetylcholine receptor; alpha4/beta2 (Rattus norvegicus, UniProt P09483+P12390); assay: as §1; assay type: cell-based; summary of the method: as §2
[3] = molecular target: Neuronal acetylcholine receptor; alpha4/beta4 (Rattus norvegicus, UniProt P09483+P12392); assay: Displacement of [3H]epibatidine from rat alpha4/beta4 nAChR expressed in HEK293 cells; assay type: cell-based; summary of the method: as §2
[4] = molecular target: T1, Neuronal acetylcholine receptor; alpha3/beta4 (Rattus norvegicus, UniProt P04757+P12392); assay: Displacement of [3H]epibatidine from rat alpha3/beta4 nAChR expressed in HEK293 cells; assay type: cell-based; summary of the method: as §2
[5] = Displacement of [3H]MLA from rat/mouse alpha7 nAChR/5HT3A expressed in tsA201 cells; assay type: cell-based
Summary of the method: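 [3H]MLA binding on membranes from tsA201 cells transiently expressing a chimera of rat α7 amino-terminal domain and murine 5-HT3A ion-channel domain. Ki from IC50 via Cheng–Prusoff; 3–5 experiments in duplicate.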

[6] = molecular target: Nicotinic acetylcholine receptor alpha-4/beta-2 (Mus musculus, UniProt Q8R493+Q9ERK7); assay: Antagonist activity at mouse alpha4/beta2 nAChR expressed in HEK293 cells assessed as inhibition of (S)-nicotine-induced activity by FLIPR membrane potential blue assay; assay type: cell-based
Summary of the method: (§3)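 Mouse α4β2 in stably transfected HEK293T cells and rat α3β4 in stable HEK293 cells; FLIPR Membrane Potential Blue read-out. (S)-Nicotine agonist at EC70–EC80: 1 μM for α4β2, 3 μM for α3β4. Functional IC50 from 3–5 experiments in duplicate.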

[7] = molecular target: T1, Neuronal acetylcholine receptor; alpha3/beta4; assay: Antagonist activity at rat alpha3/beta4 nAChR expressed in HEK293 cells assessed as inhibition of (S)-nicotine-induced activity by FLIPR membrane potential blue assay; assay type: cell-based; summary of the method: as §3
Rattus norvegicus [8] = species on record: Rattus norvegicus; assay: Selectivity ratio of Ki for rat alpha4/beta4 nAChR to Ki for rat alpha4/beta2 nAChR
Rattus norvegicus [9] = species on record: Rattus norvegicus; assay: Selectivity ratio of Ki for rat alpha3/beta4 nAChR to Ki for rat alpha4/beta2 nAChR
[10] = Selectivity ratio of Ki for rat/mouse alpha7 nAChR/5HT3A to Ki for rat alpha4/beta2 nAChR
[11] = molecular target: Sodium-dependent serotonin transporter (Homo sapiens, UniProt P31645); assay: Displacement of [3H]-serotonin from human SERT expressed in African green monkey COS7 cells after 10 mins; assay type: cell-based, COS-7
Summary of the method: (§4)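 COS7 cells transiently transfected with human SERT, NET or DAT, assayed 40–48 h later. 30 min preincubation with compound in PBS pH 7.4 plus 0.1 mM CaCl2, 0.5 mM MgCl2; ascorbic acid 1 mM added for NET/DAT. Substrate 50 nM final: [3H]serotonin for SERT, [3H]dopamine for NET/DAT.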

[12] = molecular target: Sodium-dependent dopamine transporter (Homo sapiens, UniProt Q01959); assay: Displacement of [3H]-dopamine from human DAT expressed in African green monkey COS7 cells after 10 mins; assay type: cell-based, COS-7; summary of the method: as §4
[13] = molecular target: Sodium-dependent noradrenaline transporter (Homo sapiens, UniProt P23975); assay: Displacement of [3H]-dopamine from human NET expressed in African green monkey COS7 cells after 10 mins; assay type: cell-based, COS-7; summary of the method: as §4
Mus musculus = assay: Antidepressant like activity in mouse at 30 mg/kg, sc administered 20 mins before test measured for 6 mins by forced swimming test; assay type: functional, organism-based; parameters: dose 30 mg/kg
Summary of the method: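 Mice, n = 7–8, placed singly in a 16 cm beaker holding 20 cm of water at 23.5–24.5 °C. Compound in 0.9% saline given sc at 10 mL/kg 20 min before testing. Swim distance tracked by camera over 6 min, with the first minute excluded. Analysed by one-way ANOVA with planned comparisons.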

[14] = molecular target: Neuronal acetylcholine receptor subunit alpha-7 (Homo sapiens, UniProt P36544); assay: Displacement of [3H]cytisine from alpha7 nAChR (unknown origin)
[15] = molecular target: Neuronal acetylcholine receptor; alpha4/beta2 (Homo sapiens, UniProt P17787+P43681); assay: Displacement of [3H]cytisine from alpha4/beta2 nAChR (unknown origin); assay type: protein-complex assay

Sequence of Nicotinic acetylcholine receptor alpha-4/beta-2 (Q9ERK7 whole entry): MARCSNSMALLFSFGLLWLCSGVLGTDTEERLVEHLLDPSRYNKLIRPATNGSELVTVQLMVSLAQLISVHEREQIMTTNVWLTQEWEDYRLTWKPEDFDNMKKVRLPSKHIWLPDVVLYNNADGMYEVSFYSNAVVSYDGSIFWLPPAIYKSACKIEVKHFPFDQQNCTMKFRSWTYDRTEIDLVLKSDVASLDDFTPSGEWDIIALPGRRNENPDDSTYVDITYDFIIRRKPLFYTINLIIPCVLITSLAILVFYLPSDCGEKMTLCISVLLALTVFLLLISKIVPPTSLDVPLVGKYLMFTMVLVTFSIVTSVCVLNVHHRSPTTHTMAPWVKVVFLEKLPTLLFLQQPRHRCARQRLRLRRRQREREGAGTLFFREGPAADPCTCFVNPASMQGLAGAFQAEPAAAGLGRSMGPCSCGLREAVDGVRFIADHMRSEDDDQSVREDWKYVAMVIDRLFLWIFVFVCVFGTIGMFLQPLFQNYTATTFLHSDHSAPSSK
Sequence of Nicotinic acetylcholine receptor alpha-4/beta-2 (Q8R493 whole entry): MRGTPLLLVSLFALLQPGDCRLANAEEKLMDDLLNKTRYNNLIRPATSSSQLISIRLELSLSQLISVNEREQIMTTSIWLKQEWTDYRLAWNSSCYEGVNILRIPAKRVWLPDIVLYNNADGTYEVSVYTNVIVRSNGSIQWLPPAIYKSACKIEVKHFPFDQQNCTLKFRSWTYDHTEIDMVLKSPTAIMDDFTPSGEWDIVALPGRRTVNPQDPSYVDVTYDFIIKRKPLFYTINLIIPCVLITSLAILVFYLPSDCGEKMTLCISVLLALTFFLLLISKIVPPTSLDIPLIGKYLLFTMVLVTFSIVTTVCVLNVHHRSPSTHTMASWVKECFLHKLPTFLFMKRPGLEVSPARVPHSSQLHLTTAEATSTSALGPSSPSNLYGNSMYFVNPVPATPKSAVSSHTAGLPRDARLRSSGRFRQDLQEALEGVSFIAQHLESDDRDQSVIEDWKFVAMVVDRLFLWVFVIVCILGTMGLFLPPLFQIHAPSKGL
Sequence of Neuronal acetylcholine receptor; alpha4/beta2 (Rattus norvegicus, UniProt P09483+P12390) (P09483 whole entry): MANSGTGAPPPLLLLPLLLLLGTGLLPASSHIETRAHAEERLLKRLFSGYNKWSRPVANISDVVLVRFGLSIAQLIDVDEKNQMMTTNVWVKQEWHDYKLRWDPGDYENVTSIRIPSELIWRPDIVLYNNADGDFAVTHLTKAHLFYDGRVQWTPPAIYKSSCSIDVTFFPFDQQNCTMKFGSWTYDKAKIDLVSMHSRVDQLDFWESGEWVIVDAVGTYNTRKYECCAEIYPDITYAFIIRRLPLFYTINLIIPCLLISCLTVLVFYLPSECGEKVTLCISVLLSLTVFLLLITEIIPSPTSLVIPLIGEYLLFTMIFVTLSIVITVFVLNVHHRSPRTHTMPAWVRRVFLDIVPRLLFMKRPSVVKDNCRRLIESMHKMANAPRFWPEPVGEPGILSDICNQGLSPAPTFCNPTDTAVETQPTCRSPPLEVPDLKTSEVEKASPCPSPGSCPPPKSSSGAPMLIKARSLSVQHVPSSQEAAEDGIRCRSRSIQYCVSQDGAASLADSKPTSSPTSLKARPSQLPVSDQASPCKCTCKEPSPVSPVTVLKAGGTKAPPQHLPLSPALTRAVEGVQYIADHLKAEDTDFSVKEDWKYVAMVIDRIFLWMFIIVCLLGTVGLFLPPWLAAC
Sequence of Neuronal acetylcholine receptor; alpha4/beta2 (Rattus norvegicus, UniProt P09483+P12390) (P12390 whole entry): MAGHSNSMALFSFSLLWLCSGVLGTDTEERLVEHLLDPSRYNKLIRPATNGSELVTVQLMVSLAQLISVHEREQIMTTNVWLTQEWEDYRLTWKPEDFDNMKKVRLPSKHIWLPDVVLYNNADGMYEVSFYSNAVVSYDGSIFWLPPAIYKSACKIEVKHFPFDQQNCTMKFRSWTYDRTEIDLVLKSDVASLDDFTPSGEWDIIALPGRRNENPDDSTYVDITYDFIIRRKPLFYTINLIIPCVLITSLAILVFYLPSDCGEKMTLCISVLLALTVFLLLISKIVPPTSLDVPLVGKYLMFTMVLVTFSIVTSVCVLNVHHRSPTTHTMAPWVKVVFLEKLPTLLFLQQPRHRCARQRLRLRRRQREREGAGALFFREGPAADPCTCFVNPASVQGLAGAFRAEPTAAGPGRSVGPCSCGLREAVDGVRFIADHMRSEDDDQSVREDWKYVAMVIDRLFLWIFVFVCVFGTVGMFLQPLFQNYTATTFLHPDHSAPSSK
Sequence of Neuronal acetylcholine receptor; alpha4/beta4 (P09483 whole entry): as the sequence (P09483 whole entry) above
Sequence of Neuronal acetylcholine receptor; alpha4/beta4 (P12392 whole entry): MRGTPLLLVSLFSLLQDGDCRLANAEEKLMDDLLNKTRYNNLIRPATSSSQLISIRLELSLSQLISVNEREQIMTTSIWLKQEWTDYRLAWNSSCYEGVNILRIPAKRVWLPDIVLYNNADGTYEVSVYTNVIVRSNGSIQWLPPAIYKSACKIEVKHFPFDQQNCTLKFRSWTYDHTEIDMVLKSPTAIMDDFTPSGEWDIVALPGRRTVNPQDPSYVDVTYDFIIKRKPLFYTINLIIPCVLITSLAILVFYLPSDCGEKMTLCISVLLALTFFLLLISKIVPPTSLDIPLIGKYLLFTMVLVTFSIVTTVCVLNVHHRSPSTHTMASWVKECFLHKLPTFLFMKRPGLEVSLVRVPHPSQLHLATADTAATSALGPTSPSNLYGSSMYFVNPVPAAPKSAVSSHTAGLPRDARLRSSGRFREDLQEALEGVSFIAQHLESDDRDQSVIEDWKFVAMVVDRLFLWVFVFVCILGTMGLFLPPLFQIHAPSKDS
T1 sequence (P04757 whole entry): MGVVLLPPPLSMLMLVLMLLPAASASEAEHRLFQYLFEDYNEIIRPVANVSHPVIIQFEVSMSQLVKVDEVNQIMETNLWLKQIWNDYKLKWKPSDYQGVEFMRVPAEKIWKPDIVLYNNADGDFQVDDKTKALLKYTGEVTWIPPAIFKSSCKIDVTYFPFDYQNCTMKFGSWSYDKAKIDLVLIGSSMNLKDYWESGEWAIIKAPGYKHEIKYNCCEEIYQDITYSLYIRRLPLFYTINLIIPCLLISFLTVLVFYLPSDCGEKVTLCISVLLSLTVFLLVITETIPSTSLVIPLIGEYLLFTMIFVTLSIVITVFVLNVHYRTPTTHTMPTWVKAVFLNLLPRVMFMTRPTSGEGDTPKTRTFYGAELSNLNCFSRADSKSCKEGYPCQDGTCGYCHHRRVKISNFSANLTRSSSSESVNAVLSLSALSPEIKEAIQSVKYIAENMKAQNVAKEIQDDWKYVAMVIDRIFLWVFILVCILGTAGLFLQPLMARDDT
T1 sequence (P12392 whole entry): as the sequence (P12392 whole entry) above
Sequence of Neuronal acetylcholine receptor subunit alpha-7 (P36544 whole entry): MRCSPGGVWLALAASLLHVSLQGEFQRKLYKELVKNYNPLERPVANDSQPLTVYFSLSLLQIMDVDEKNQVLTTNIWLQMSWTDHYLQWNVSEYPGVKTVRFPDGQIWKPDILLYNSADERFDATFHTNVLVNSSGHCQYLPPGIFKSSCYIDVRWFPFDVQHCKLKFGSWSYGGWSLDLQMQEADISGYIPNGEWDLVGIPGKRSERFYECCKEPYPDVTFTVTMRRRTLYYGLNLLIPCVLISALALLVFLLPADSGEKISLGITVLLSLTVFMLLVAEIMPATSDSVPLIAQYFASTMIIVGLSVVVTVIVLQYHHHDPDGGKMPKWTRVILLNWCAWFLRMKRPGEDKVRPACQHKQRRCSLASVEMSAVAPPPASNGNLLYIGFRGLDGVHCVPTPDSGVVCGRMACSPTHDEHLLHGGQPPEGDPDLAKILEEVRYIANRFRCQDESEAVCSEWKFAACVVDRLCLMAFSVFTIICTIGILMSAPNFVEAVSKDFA
Sequence of Sodium-dependent noradrenaline transporter (P23975 whole entry): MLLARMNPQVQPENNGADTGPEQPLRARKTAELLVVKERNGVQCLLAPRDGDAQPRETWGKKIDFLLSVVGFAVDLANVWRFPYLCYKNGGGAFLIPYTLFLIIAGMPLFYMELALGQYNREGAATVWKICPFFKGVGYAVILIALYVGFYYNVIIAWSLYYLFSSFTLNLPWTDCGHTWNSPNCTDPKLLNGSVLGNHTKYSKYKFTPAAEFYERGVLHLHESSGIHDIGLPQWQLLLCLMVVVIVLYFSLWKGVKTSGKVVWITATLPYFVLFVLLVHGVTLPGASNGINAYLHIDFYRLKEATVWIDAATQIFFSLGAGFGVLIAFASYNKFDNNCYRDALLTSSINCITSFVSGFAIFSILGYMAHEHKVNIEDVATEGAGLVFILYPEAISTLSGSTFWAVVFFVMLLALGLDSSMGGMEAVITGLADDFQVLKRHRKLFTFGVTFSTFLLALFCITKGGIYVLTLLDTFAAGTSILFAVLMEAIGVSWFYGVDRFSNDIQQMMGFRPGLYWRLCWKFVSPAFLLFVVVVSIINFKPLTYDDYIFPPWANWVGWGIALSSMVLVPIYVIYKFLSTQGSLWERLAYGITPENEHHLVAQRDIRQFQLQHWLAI
Sequence of Sodium-dependent dopamine transporter (Q01959 whole entry): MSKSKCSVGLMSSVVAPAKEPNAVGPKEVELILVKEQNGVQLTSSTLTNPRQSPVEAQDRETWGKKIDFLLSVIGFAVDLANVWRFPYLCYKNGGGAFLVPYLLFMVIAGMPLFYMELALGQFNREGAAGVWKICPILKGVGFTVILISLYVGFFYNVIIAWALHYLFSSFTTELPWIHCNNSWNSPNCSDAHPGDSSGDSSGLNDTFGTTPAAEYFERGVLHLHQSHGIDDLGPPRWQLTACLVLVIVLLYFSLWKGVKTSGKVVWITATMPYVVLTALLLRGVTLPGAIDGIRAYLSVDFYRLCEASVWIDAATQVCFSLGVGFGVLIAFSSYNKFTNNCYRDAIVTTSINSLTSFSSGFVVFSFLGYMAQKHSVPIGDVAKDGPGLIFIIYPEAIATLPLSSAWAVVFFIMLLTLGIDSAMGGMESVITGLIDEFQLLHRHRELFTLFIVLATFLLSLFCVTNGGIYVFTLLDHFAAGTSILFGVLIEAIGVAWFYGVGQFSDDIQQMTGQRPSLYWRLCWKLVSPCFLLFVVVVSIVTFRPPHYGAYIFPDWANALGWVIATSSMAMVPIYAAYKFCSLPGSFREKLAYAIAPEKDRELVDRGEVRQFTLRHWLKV

| SMILES | inhibition [1] | Ki [2] [µM] | Ki [3] [µM] | Ki [4] [µM] | Ki [5] [µM] | IC50 [6] [µM] | IC50 [7] [µM] | also measured |
| --- | --- | --- | --- | --- | --- | --- | --- | --- |
| COc1cc2c(cc1OC)CN(C)CC2 | Dose-dependent effect | 0.87 | 300 | 300 | > 500 | 12 | 100 | Ratio Ki (Rattus norvegicus [8]): > 300; Ratio Ki (Rattus norvegicus [9]): > 300; Ratio Ki [10]: > 300; Ki [11]: 46.7 µM; Ki [12]: > 10000 µM; Ki [13]: 129 µM; Activity (Mus musculus): Active |
| CN1CCc2cc3c(cc2C1)OCO3 | Dose-dependent effect | 1.7 | 50 | 300 | 500 | 2.6 | 300 |  |
| CCCCC1c2cc(OC)c(OC)cc2CCN1C (stereo unspecified) |  | 30 |  |  |  | > 300 |  |  |
| CO[C@H]1CC=C2CCN3CCC4=C(CC(=O)OC4)[C@]23C1 |  |  |  |  |  |  |  | Ki [14]: 10.5 µM |
| COc1cc2c(cc1O)CCN(C)C2 | Dose-dependent effect | 10 | 100 | 300 | > 500 | 33 | 1000 |  |
| CCC1c2cc(OC)c(OC)cc2CCN1C (stereo unspecified) |  | 300 |  |  |  | > 300 |  |  |
| COc1cc2c(cc1OC)C(C1CCCCC1)N(C)CC2 (stereo unspecified) |  | 300 |  |  |  | > 300 |  |  |
| COc1cc2c(cc1OC)C(c1ccccc1)N(C)CC2 (stereo unspecified) |  | 100 |  |  |  | > 300 |  |  |
| COc1cccc(C2c3cc(OC)c(OC)cc3CCN2C)c1 (stereo unspecified) |  | 300 |  |  |  | > 300 |  |  |
| COc1ccc(C2c3cc(OC)c(OC)cc3CCN2C)cc1OC (stereo unspecified) |  | > 300 |  |  |  | > 300 |  |  |
| CN1CCc2cc(O)c(O)cc2C1 | Dose-dependent effect | 6.8 | 100 | 100 | > 500 | 16 | > 1000 |  |
| COc1cc2c(cc1O)CN(C)CC2 | Dose-dependent effect | 1.7 | 100 | 300 | > 500 | 4.4 | > 1000 |  |
| COc1cc2c(cc1OC)C1CCCN1CC2 (racemic) | Dose-dependent effect | 5.5 | 100 | 300 | > 500 | 31 | 100 |  |
| c1c2c(cc3c1OCO3)C1CCCN1CC2 (racemic) | Dose-dependent effect | 0.55 | 21 | 100 |  | 3.3 | 100 |  |
| COc1cc2c(cc1O)CCN1CCCC21 (racemic) | Dose-dependent effect | 100 | 100 | 300 | 500 | 50 | 300 |  |
| COc1cc2c(cc1O)C1CCCN1CC2 (racemic) | Dose-dependent effect | 3.4 | 100 | 100 | 300 | 23 | 300 |  |
| Oc1cc2c(cc1O)C1CCCN1CC2 (racemic) | Dose-dependent effect | 11 | 50 | 100 | 300 | 100 | 1000 |  |
| COc1cc2c(cc1OC)[C@]13CCCC[C@H]1CCN3CC2 (relative stereo) | Dose-dependent effect | 100 | 100 | 100 | 30 | 31 | 50 |  |
| c1c2c(cc3c1OCO3)[C@]13CCCC[C@H]1CCN3CC2 (relative stereo) | Dose-dependent effect | 7.3 | 50 | 30 | 18 | 9.2 | 50 |  |
| COc1cc2c(cc1O)CCN1CC[C@@H]3CCCC[C@@]231 (relative stereo) | Dose-dependent effect | 8.5 | 50 | 100 | 20 | 2.3 | 50 |  |
| COc1cc2c(cc1O)[C@]13CCCC[C@H]1CCN3CC2 (relative stereo) | Dose-dependent effect | 18 | 23 | 30 | 5.5 | 2.9 | 33 |  |
| Oc1cc2c(cc1O)[C@]13CCCC[C@H]1CCN3CC2 (relative stereo) | Dose-dependent effect | 1.5 | 19 | 30 | 7.3 | 0.58 | 50 |  |
| COc1cc2c(cc1O)CCN1CC=C3C=C[C@H](OC)C[C@]321 [ERYSODINE] |  |  |  |  |  |  |  | Ki [14]: 7.5 µM |
| COc1cc2c(cc1OC)[C@]13C[C@@H](OC)C=CC1=CCN3CC2 [ERYSOTRINE] |  |  |  |  |  |  |  | Ki [15]: 0.6 µM |
